Only some compounds are listed: those with a hit (about 4.2% of all), similar ones and a draw of the others.
Ins promoter up: insulin promoter activators in MIN6 cells, imaging, high-content screening, mouse beta cells; MIN6 insulin promoter-GFP reporter; active compounds read high; actives 0.3% (n = 190,000); z-score at 5 µM;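 active = z-score above 3 at 5 µM with at least 500 cells counted in the well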
SKKanGAS inh: S. pyogenes SKKanGAS growth inhibitors in kanamycin, primary screen, streptokinase expression inhibitor project, SKKanGAS strain, BacTiter-Glo luminescence; AID 1662, 2009; actives 1.3% (n = 300,000); 6 h; inhibition, % at 7.5 µM;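 active = mean replicate score, as percent of positive control median, at least 50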;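 note: strain carries kanamycin resistance gene driven by streptokinase promoter and grows in 40 µg/ml kanamycin; loss of luminescence reflects streptokinase promoter inhibition or plain growth inhibition; 0% = median of DMSO wells and 100% = positive control at its reference dose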
Rad51 HR inh: human RAD51 strand exchange inhibitors, primary screen, biochemical, fluorescence; hRad51 DNA strand exchange, fluorescence dequenching; inhibition, % at 10 µM; actives 0.085% (n = 200,000);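 active = inhibition above 40% at the single screening dose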;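 note: 0% = DMSO control wells and 100% = blanks with heterologous ssDNA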
Target sequence (Q06609 whole entry, looked up): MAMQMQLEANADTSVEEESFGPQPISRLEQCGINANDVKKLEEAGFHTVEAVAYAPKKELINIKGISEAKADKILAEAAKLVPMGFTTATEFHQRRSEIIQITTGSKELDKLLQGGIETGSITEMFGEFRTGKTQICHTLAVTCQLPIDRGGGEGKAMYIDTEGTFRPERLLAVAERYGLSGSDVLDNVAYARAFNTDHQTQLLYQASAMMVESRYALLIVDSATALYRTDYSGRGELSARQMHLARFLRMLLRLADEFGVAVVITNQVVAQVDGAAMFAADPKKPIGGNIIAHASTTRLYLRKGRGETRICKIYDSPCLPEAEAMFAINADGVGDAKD
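System: hRad51 filaments on single-stranded DNA; reagent: Fluorescein- and BHQ1-tagged 47-mer duplex; compound dosing: one concentration, 10 µM final; timing: filaments 15 min 37 °C, then compound 30 min; measured by: fluorescein emission 520 nm, excitation 485 nm; benchmarks: per-plate controls and blanks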
WT yeast gro inh: growth inhibition of WT strain, primary screen, mitochondrial fusion inhibitor project, WT and mutant strains, chemical genetic; mitochondrial fusion phenotypic screen; inhibition, % at 10 µM; actives 2.1% (n = 190,000); AID 1362, 2008; in the data active = inhibition above about 58%; tested in S. cerevisiae
Autophagy HCS: autophagy modulators in MEF cells, primary screen, imaging, high-content, MEF GFP-LC3; MEF GFP-LC3 puncta imaging; test concentration mostly 10 µM; calls only at 10 µM (by protocol); actives 0.98% (n = 190,000); AID 463193, 2010;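 active = percentage of spot-positive cells more than 3 SD above its plate mean, without a fluorescence outlier flag or 80% toxicity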;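 note: spot-positive cell cutoff set from DMSO-treated cells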
Cl transport mod: KCC2 cotransporter modulators, thallium flux, primary screen, cell-based, HEK293 KCC2, FluoZin-2 fluorescence, MLSMR | B-score of Tl+ flux slope (higher = more flux/activation; lower = inhibition) at 10 µM | actives 2.2% (n = 190,000) | KCC2 cells, thallium flux FluoZin-2 fluorescence | AID 1456, 2008 | Solute carrier family 12 member 5 (Homo sapiens), Q9H2X9;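 active = thallium flux slope and its plate-corrected score both differing from the plate sample mean at a set confidence after two filtering rounds, in either direction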;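 note: slope of fluorescence scaled to starting intensity during 10 to 20 s after thallium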
An asterisk follows results filed as active; i = inactive; ? = inconclusive; / = no result given; + = active, no number.

SMILES | Ins promoter up | SKKanGAS inh | Rad51 HR inh | WT yeast gro inh | Autophagy HCS | Cl transport mod
CCc1nc(SCC(=O)O)c2c3c(sc2n1)COC(C)(C)C3 | / | 2 | / | / | / | /
COc1ccc(/C=C/c2onc(C)c2S(=O)(=O)N2CCC(C(=O)N3CCCCCC3)CC2)cc1 | / | 9 | / | / | / | /
Clc1ccc(CN2CCN(c3ncccn3)CC2)c(Cl)c1 | / | 14 | / | / | / | /
COc1cccc(N2CCN(c3nc(C)cc(C)c3C#N)CC2)c1 | / | 16 | / | / | / | /
CN(C)CCCn1c(SCC(=O)Nc2nc(-c3cccc(Br)c3)cs2)nc2ccccc2c1=O | ? | 97* | 17 | / | / | /
Cc1ccc(OCCNC(=O)c2ccccc2SCC(=O)N2CCCC2)cc1 | / | 19 | / | / | / | /
O=C(NCCC(c1ccccc1)c1ccccc1)c1cccs1 | 0.66 | 3 | 1 | 39 | i | -1.4
O=C(CNC(=O)c1ccco1)NCc1nc2ccccc2[nH]1 | / | 51* | / | / | / | /
COC(=O)C(C(C)=O)C1=C/C(=N\S(=O)(=O)c2ccc(C)cc2)c2ccccc2C1=O (centres undefined) | -0.31 | 7 | -21 | 10 | i | -0.41
CCCn1nnc(NC(=O)c2ccc(-c3cccc(Cl)c3)o2)n1 | -0.03 | 0 | 1 | 74* | i | -1.5
O=C(Nc1ccc(Cl)c(Cl)c1)c1cccc(S(=O)(=O)NCc2cccnc2)c1 | 0.08 | -7 | 1 | 76* | i | 0.38
CN1c2ccsc2/C(=N/Nc2ccc(F)cc2)CS1(=O)=O | -0.03 | / | -9 | 90 | i | -0.93
Cc1ccc(-c2nnc(-n3ncc(C#N)c3N)c3ccccc23)cc1C | 0.25 | -1 | -2 | -8 | i | -0.14
O=C(C1=NN[C@@H]2C(=O)N(c3cccc(C(F)(F)F)c3)C(=O)[C@H]12)c1cnccn1 | -0.21 | 1 | 9 | / | / | -0.58
O=C(N/N=C/c1cc(Cl)ccc1O)c1ccncc1 | 0.68 | 99* | -44 | / | / | -1.3
CC[n+]1c(/C=C/N(C)c2ccccc2)n(-c2ccccc2)c2ccc(-c3nc4ccccc4s3)cc21 | / | 99* | / | / | / | /
FC(F)(F)c1cc(-c2ccccc2)nc(N2CCOCC2)n1 | -0.61 | 14 | -1 | 8 | i | 0.27
Cc1ccc(NC(=O)CN2C(=O)C3C4C=CC(C4)C3C2=O)cc1 (centres undefined) | 0.61 | -3 | 12 | -15 | + | -0.21
NC(=O)CC(NC(=O)Cc1cccc2ccccc12)c1ccc(N2CCN(c3ccccn3)CC2)c([N+](=O)[O-])c1 (centres undefined) | / | 2 | / | / | / | /
Cc1csc(NC(=O)CN(C)S(=O)(=O)c2cccc3cccnc23)n1 | 3* | 2 | 8 | 6 | i | /
N#CC(C#N)=C1C=CC=CN1/C(=C\c1ccco1)C(=O)c1ccc(Br)cc1 | ? | / | 0 | 71* | i | 0.82
COC(=O)c1ccccc1NC(=O)CSc1nnc(-c2cccnc2)n1N | 0.27 | 2 | 44* | 3 | i | 0.006
COC(=O)c1ccccc1NC(=O)NCc1ccncc1 | -0.14 | -19 | -23 | 0 | i | -0.94
COc1ccc2cc3cc(C(=O)NCCN4CCc5ccccc5C4)oc3nc2c1 | / | 5 | -7 | -5 | i | -1.1
Cc1c(C(=O)NC2CCCc3ccccc32)cccc1[N+](=O)[O-] (centres undefined) | / | -1 | / | / | / | /
NC(=O)C1CC(O)CN1c1nc(CN2CCOCC2)nc2scc(-c3ccccc3)c12 (centres undefined) | 0.71 | 3 | -2 | -16 | i | 0.43
O=C(N/N=C/c1sc(N2CCOCC2)nc1-c1ccccc1)c1ccccc1Cl | 1.1 | -3 | 11 | 6 | i | -0.1
CN1CCN(c2ccc(NC(=O)c3ccc(-c4ccc(Br)cc4)o3)cc2)CC1 | 1 | -21 | 25 | 81 | + | -4.6

Screening results as filed in PubChem.
